In brackets after ≈: the same amount, converted by molar mass.
Key:
Assay type in all cases: functional
Candida tropicalis [1] = experiment: Evaluation of In vitro antifungal activity against Candida tropicalis 2.11 by broth macro dilution method
How it was run: (§1)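 Yeast MIC and MFC by broth macrodilution per NCCLS M27-P in RPMI-1640 buffered with 0.165 M MOPS. Fluconazole in sterile water, other drugs in DMSO. C. parapsilosis ATCC 22019 is the reference strain in each run. MIC is the lowest concentration with turbidity ≤ the 80% inhibition standard. For MFC, 0.04 mL from clear tubes is plated on Sabouraud agar; MFC is the lowest concentration giving ≤1 colony.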

Kluyveromyces marxianus [2] = experiment: In vivo Evaluation of minimum inhibitory concentration against Candida pseudotropicalis 13; details: Kluyveromyces marxianus; read-out: MIC
How it was run: (§2)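 Stocks are 800 μg/mL in 50% ethanol. Each plate gets 10 μL of inoculum at 10^5 cfu/mL. Incubation at 25 °C, 48 h for yeasts and 120 h for dermatophytes and molds. Organisms are ATCC strains or clinical isolates.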

Rattus norvegicus [3] = experiment: In vivo evaluation of antifungal activity against vaginal candidosis in rat at dose 0.25 mg/kg on 10th day
How it was run: (§3)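 Groups of 10 female Wistar rats given estradiol 25 mg/kg sc on day -5, infected intravaginally with C. albicans by sterile swab on day 0; infection confirmed on day 3 by swab culture (TSB, then Sabouraud agar). Oral dosing once daily on days 3, 4, 5; vehicle controls. Vaginal swabs cultured on days 10 and 15; read-out % cured (culture-negative).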

Rattus norvegicus [4] = experiment: In vivo evaluation of antifungal activity against vaginal candidosis in rat at dose 0.1 mg/kg on 10th day
How it was run: (§4)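 Groups of 10 female Wistar rats given estradiol 25 mg/kg sc on day -5, then vaginally inoculated with C. albicans on day 0. Infection is confirmed by culture of day-3 swabs. Compound is dosed orally once daily on days 3–5; controls get vehicle. Cure is scored by culture of vaginal swabs taken on days 10 and 15.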

Rattus norvegicus [5] = experiment: In vivo evaluation of antifungal activity against vaginal candidosis in rat at dose 0.1 mg/kg on 15th day; how it was run: as §4
Candida albicans [6] = experiment: In vivo evaluation of minimum inhibitory concentration against Candida albicans 60
How it was run: (§5)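 Broth macrodilution MIC following NCCLS M27-P, in RPMI-1640 buffered with 0.165 M MOPS. Fluconazole was dissolved in water and other drugs in DMSO. C. parapsilosis ATCC 22019 served as the reference strain in every run. MIC was the lowest concentration giving turbidity at or below the 80% inhibition standard.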

Candida albicans [7] = experiment: In vivo evaluation of minimum inhibitory concentration against Candida albicans 406; how it was run: as §5
Nakaseomyces glabratus [8] = experiment: In vivo Evaluation of minimum inhibitory concentration against Torulopsis glabrata 78; details: in the assay text read “In vitro” for “In vivo”; how it was run: as §2
Rhodotorula mucilaginosa [9] = experiment: In vivo Evaluation of minimum inhibitory concentration against Rhodotorula rubra 16; details: in the assay text read “In vitro” for “In vivo”; how it was run: as §2
Nakaseomyces glabratus [10] = experiment: Evaluation of In vitro antifungal activity against Torulopsis glabrata 78 by broth macro dilution method; how it was run: as §1
Candida tropicalis [11] = experiment: In vivo Evaluation of minimum inhibitory concentration against Candida tropicalis 2.11; how it was run: as §2
Mus musculus [12] = experiment: In vivo evaluation of % survival rate after peroral administration on 5th day at dose 10 mg/kg; details: route oral
Candida albicans [13] = experiment: […] Evaluation of minimum inhibitory concentration against Candida albicans 60; how it was run: as §2
Rattus norvegicus [14] = experiment: In vivo evaluation of antifungal activity in against vaginal candidosis in rat at dose 0.25 mg/kg on 10th day; how it was run: as §3
Candida tropicalis [15] = experiment: In vitro evaluation of minimum inhibitory concentration against Candida tropicalis 2.11; details: Candida tropicalis; read-out: MIC; how it was run: as §2
Mus musculus [16] = experiment: In vivo evaluation of % survival rate after peroral administration on 5th day at dose 20 mg/kg; details: route oral
Rhodotorula mucilaginosa [17] = experiment: In vitro evaluation of minimum inhibitory concentration against Rhodotorula rubra 16; details: Rhodotorula mucilaginosa; read-out: MIC; how it was run: as §2
Rattus norvegicus [18] = experiment: In vivo evaluation of antifungal activity against vaginal candidosis in rat at dose 0.5 mg/kg on 15th day
How it was run: (§6)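 Female Wistar rats, 10 per group, received estradiol 25 mg/kg sc on day -5. On day 0 they were infected intravaginally with C. albicans by sterile swab. Infection was confirmed on day 3 by culturing the swab in TSB and then on Sabouraud agar. Oral dosing was once daily on days 3, 4 and 5; controls got vehicle only. Vaginal swabs taken on days 10 and 15 were cultured and read the next day.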

Rattus norvegicus [19] = experiment: In vivo evaluation of antifungal activity against vaginal candidosis in rat at dose 0.5 mg/kg on 10th day; how it was run: as §6
Candida albicans [20] = experiment: […] Evaluation of minimum inhibitory concentration against Candida albicans 406; how it was run: as §2
Mus sp. [21] = experiment: In vivo evaluation of % survival rate after peroral administration on 3rd day at dose 2.5 mg/kg; details: Mus sp., po
Mus musculus [22] = experiment: In vivo evaluation of % survival rate after peroral administration on 9th day at dose 5 mg/kg; details: route oral
Mus musculus [23] = experiment: In vivo evaluation of % survival rate after peroral administration on 7th day at dose 20 mg/kg; details: route oral
Mus musculus [24] = experiment: In vivo evaluation of % survival rate after peroral administration on 3rd day at dose 5 mg/kg; details: route oral
Mus musculus [25] = experiment: In vivo evaluation of % survival rate after peroral administration on 7th day at dose 10 mg/kg; details: route oral
Mus musculus [26] = experiment: In vivo evaluation of % survival rate after peroral administration on 3rd day at dose 10 mg/kg; details: route oral
Mus musculus [27] = experiment: In vivo evaluation of % survival rate after peroral administration on 5th day at dose 5 mg/kg; details: route oral
Kluyveromyces marxianus [28] = experiment: In vitro evaluation of minimum inhibitory concentration against Candida pseudotropicalis 13; details: Kluyveromyces marxianus; read-out: MIC; how it was run: as §2
Mus musculus [29] = experiment: In vivo evaluation of % survival rate after peroral administration on 3rd day at dose 20 mg/kg; details: route oral
Mus sp. [30] = experiment: In vivo evaluation of % survival rate after peroral administration on 7th day at dose 2.5 mg/kg; details: Mus sp., po
Nakaseomyces glabratus [31] = experiment: In vitro evaluation of minimum inhibitory concentration against Torulopsis glabrata 78; details: Nakaseomyces glabratus; read-out: MIC; how it was run: as §2
Mus musculus [32] = experiment: In vivo evaluation of % survival rate after peroral administration on 9th day at dose 10 mg/kg; details: route oral
Mus sp. [33] = experiment: In vivo evaluation of % survival rate after peroral administration on 9th day at dose 2.5 mg/kg; details: Mus sp., po
Mus musculus [34] = experiment: In vivo evaluation of % survival rate after peroral administration on 7th day at dose 5 mg/kg; details: route oral
Mus musculus [35] = experiment: In vivo evaluation of % survival rate after peroral administration on 9th day at dose 20 mg/kg; details: route oral
Mus sp. [36] = experiment: In vivo evaluation of % survival rate after peroral administration on 5th day at dose 2.5 mg/kg; details: Mus sp., po

## C[C@H]1N(C(=O)c2ccc(C(F)(F)F)cc2)C[C@H](O)O[C@@]1(Cn1cncn1)c1ccc(F)cc1F (stereo in doubt; (-)-39a)
Candida tropicalis [1]
  MFC: > 64 µg/mL
  MIC: 64 µg/mL (≈ 133 µM)
Kluyveromyces marxianus [2]
  MIC: 20 µg/mL (≈ 41.5 µM)
Rattus norvegicus [3]
  Cure rate: 95%
Rattus norvegicus [4]
  Cure rate: 30%
Rattus norvegicus [5]
  Cure rate: 50%
Candida albicans [6]
  MIC: 2.5 µg/mL (≈ 5.18 µM)
Candida albicans [7]
  MIC: 1.25 µg/mL (≈ 2.59 µM)
Nakaseomyces glabratus [8]
  MIC: > 80 µg/mL
Rhodotorula mucilaginosa [9]
  MIC: > 80 µg/mL
Nakaseomyces glabratus [10]
  MFC: > 64 µg/mL
  MIC: > 64 µg/mL
Candida tropicalis [11]
  MIC: 40 µg/mL (≈ 82.9 µM)

## OC(Cn1cncn1)(Cn1cncn1)c1ccc(F)cc1F [FLUCONAZOLE]
Mus musculus [12]
  survival at 10 mg/kg: 100%
Candida tropicalis [1]
  MFC: > 64 µg/mL
  MIC: 1 µg/mL (≈ 3.27 µM)
Candida albicans [13]
  MIC: 2.5 µg/mL (≈ 8.16 µM)
Rattus norvegicus [14]
  Cure rate: 10%
Candida tropicalis [15]
  MIC: 80 µg/mL (≈ 261 µM)
Mus musculus [16]
  survival at 20 mg/kg: 100%
Rhodotorula mucilaginosa [17]
  MIC: > 80 µg/mL
Rattus norvegicus [18]
  Cure rate: 20%
Rattus norvegicus [19]
  Cure rate: 20%
Candida albicans [20]
  MIC: 2.5 µg/mL (≈ 8.16 µM)
Mus sp. [21]
  survival at 2.5 mg/kg: 100%
Mus musculus [22]
  survival at 5 mg/kg: 40%
Mus musculus [23]
  survival at 20 mg/kg: 98%
Mus musculus [24]
  survival at 5 mg/kg: 100%
Mus musculus [25]
  survival at 10 mg/kg: 80%
Mus musculus [26]
  survival at 10 mg/kg: 100%
Mus musculus [27]
  survival at 5 mg/kg: 100%
Kluyveromyces marxianus [28]
  MIC: 80 µg/mL (≈ 261 µM)
Mus musculus [29]
  survival at 20 mg/kg: 100%
Nakaseomyces glabratus [10]
  MFC: > 64 µg/mL
  MIC: 32 µg/mL (≈ 104 µM)
Mus sp. [30]
  survival at 2.5 mg/kg: 95%
Nakaseomyces glabratus [31]
  MIC: > 80 µg/mL
Mus musculus [32]
  survival at 10 mg/kg: 60%
Mus sp. [33]
  survival at 2.5 mg/kg: 70%
Mus musculus [34]
  survival at 5 mg/kg: 90%
Mus musculus [35]
  survival at 20 mg/kg: 75%
Mus sp. [36]
  survival at 2.5 mg/kg: 100%

Reference: ChEMBL document CHEMBL1128448, “Synthesis and antifungal activity of new azole derivatives containing an N-acylmorpholine ring” (1995)
